Measurements as given in ChEMBL document CHEMBL3797041, “Discovery of potent, reversible MetAP2 inhibitors via fragment based drug discovery and structure based drug design-Part 2” (Bioorg Med Chem Lett, 2016).

Experiments:
[1] = molecular target: T1, Cytochrome P450 1A2 (Homo sapiens, UniProt P05177); test: Inhibition of human CYP1A2 expressed in Escherichia coli DH5alpha; type: ADME
T1 sequence (P05177 whole entry): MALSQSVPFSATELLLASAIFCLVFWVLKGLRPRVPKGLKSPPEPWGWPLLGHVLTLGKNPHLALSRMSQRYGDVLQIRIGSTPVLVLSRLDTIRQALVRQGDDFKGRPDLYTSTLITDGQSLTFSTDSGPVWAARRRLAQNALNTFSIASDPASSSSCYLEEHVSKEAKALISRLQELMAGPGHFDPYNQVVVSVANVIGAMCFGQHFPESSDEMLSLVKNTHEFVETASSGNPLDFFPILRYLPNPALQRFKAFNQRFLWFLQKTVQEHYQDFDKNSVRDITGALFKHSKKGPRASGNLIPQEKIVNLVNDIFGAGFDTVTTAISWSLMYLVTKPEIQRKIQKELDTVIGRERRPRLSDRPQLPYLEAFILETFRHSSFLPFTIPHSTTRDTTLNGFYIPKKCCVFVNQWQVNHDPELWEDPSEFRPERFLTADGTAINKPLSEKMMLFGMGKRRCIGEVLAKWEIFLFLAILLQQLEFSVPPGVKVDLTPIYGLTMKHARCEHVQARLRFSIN

[2] = system: Mus musculus; test: Antiobesity in diet-induced obese mouse model assessed as decrease in body weight at 30 mg/kg, po qd for 7 days relative to control; type: functional; conditions: 168 h
Procedure, shortened: (§1)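 DIO mice were dosed by oral gavage once daily for 7 days, with a vehicle-dosed cohort as the comparator. Body weight was read relative to the vehicle group, and food intake and activity levels were monitored in dosed and vehicle cohorts. In some studies, animals were first acclimated to gavage for a few weeks, until their weights stopped changing, before dosing began.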

[3] = Half life in Sprague-Dawley rat at 2.9 mg/kg, po; type: ADME, organism-based; conditions: in vivo
[4] = system: Rattus norvegicus; test: Volume of distribution in Sprague-Dawley rat at 2.9 mg/kg, po; type: ADME, organism-based; conditions: in vivo
[5] = Oral bioavailability in Sprague-Dawley rat at 2.9 mg/kg; type: ADME, organism-based; conditions: in vivo
[6] = system: Mus musculus; test: Toxicity in diet-induced obese mouse model assessed as effect on activity levels at 30 mg/kg, po qd for 7 days; type: organism-based; conditions: in vivo, 168 h; procedure, shortened: as §1
[7] = system: Mus musculus; test: Toxicity in diet-induced obese mouse model assessed as effect on food intake at 30 mg/kg, po qd for 7 days; type: organism-based; conditions: in vivo, 168 h; procedure, shortened: as §1
[8] = AUC in Sprague-Dawley rat at 2.9 mg/kg, po; type: ADME, organism-based; conditions: in vivo
[9] = Clearance in Sprague-Dawley rat at 2.9 mg/kg, po; type: ADME, organism-based; conditions: in vivo

Structure (SMILES)	IC50 [1] [µM]	other results
O=C(NCCO)c1ccc(-n2c3ccc(F)cc3c3[nH]ncc32)cc1	7.94	
Cc1nc2[nH]cnc2cc1-n1c2ccc(F)cc2c2[nH]ncc21	3.16	inhibition in vivo at 30 mg/kg [2]: 4%; half-life [3]: 6 h; Vd [4]: 1.597 L/kg; bioavailability [5]: 70%; Activity [6]: Non-toxic; Activity [7]: Non-toxic; AUC [8]: 2240 ng·h/mL; CL/F [9]: 17.2 mL/min/kg
Clc1ccc2c3[nH]ncc3n(-c3cccnc3)c2c1	0.0631	
Cc1nc2c(cc1-n1c3ccc(F)cc3c3[nH]ncc31)ncn2C	20	
Nc1ncc(-n2c3ccc(F)cc3c3[nH]ncc32)cc1Cl	0.158	

Further lines, with some results ahead:

IC50 [1] [µM]	Structure (SMILES)	other results
0.126	Fc1ccc2c(c1)c1[nH]ncc1n2-c1cccnc1	
> 50.1	Cc1c(-n2c3ccc(F)cc3c3[nH]ncc32)cnc2[nH]cnc12	
0.0501	Fc1cc2c3[nH]ncc3n(-c3cccnc3)c2cc1F	
7.94	Cc1cc(C(=O)NCCO)ccc1-n1c2ccc(F)cc2c2[nH]ncc21	
